# In ChEMBL document CHEMBL1123250, “Chloroalanyl antibiotic peptides: antagonism of their antimicrobial effects by L-alanine and L-alanyl peptides in gram-negative bacteria” (1986):
# Several values for one entry are separate records, joined by “and”; a condition that tells them apart may be missing. Identical values can stand only once.
# Key:
# [1] = test system: Escherichia coli; experiment: Compound was tested for enzyme activity against transaminase B; per mg of protein
# In short: (§1)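 Homogenates of E. coli JSR-0 taken 30 min after agent addition at ~100 Klett units (Davis-Mingioli medium with Met/Pro, Leu/Ile/Val, and in some cultures sucrose or L-Ala). Valine→α-ketoisovalerate transamination read in Tris-HCl pH 7.8 with pyridoxal phosphate and α-ketoglutarate at 37 °C. Timed aliquots derivatized with 2,4-dinitrophenylhydrazine; hydrazone read at 430 nm against a standard curve.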
# [2] = molecular target: Alanine racemase, biosynthetic (Escherichia coli K-12) (UniProt P0A6B4); experiment: Compound was tested for enzyme activity against alanine racemase; per mg of protein
# Sequence of Alanine racemase, biosynthetic (Escherichia coli K-12) (P0A6B4 whole entry): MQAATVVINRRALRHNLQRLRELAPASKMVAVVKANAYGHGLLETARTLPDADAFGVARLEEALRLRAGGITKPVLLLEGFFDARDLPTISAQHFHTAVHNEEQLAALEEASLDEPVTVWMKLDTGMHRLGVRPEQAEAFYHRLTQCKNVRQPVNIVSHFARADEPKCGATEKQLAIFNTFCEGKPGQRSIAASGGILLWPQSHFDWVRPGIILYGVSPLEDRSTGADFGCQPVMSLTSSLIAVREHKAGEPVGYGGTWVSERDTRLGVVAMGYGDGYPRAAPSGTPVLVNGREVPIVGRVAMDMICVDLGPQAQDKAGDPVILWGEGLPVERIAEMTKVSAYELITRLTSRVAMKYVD
# In short: (§2)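 E. coli JSR-0 grown at 37 °C in Davis-Mingioli medium with Met/Pro (50 µg/mL) and Leu/Ile/Val (100 µg/mL). Some cultures had 5% sucrose or 500 µg/mL L-Ala. Agent added at ~100 Klett units; cells harvested after 30 min, washed and sonicated. Racemase read D→L in the supernatant, coupled to L-alanine dehydrogenase (NADH, 340 nm): 10 mM D-Ala, 5 mM NAD+, CHES pH 9.0, 37 °C.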
# [3] = test system: Staphylococcus epidermidis; experiment: Compound was tested for antibacterial activity against Staphylococcus epidermidis; assay type: functional
# In short: (§3)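 Agar dilution MIC on defined peptide susceptibility agar. Inoculum made by growing overnight in liquid peptide susceptibility medium, then diluting to about 1 × 10^7 cfu/mL. Applied by Steers replicator to plates carrying serial 2-fold peptide dilutions. Incubated overnight at 37 °C. MIC = lowest concentration allowing growth of fewer than 10 colonies after 16-18 h.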
# [4] = molecular target: Alanine racemase, biosynthetic (Escherichia coli K-12) (UniProt P0A6B4); experiment: Compound was tested for enzyme activity against alanine racemase; per mg protein; in short: as §2
# [5] = test system: Escherichia coli; experiment: Compound was tested for enzyme activity against transaminase B; per mg protein; in short: as §1
# [6] = test system: Shigella flexneri; experiment: Compound was tested for antibacterial activity at a concentration of 50 ug/mL against Shigella flexneri; assay type: functional
# In short: (§4)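 Agar dilution in defined peptide susceptibility agar with L-Ala or L-Ala-L-Ala added at 25, 50, 100 or 500 µg/mL, and peptide in serial 2-fold dilutions. Inocula were grown overnight in the liquid susceptibility medium and diluted to about 1 x 10^7 cfu/mL, then replicator-spotted. Plates were incubated overnight at 37 °C. MIC was the lowest concentration allowing fewer than 10 colonies at 16-18 h.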
# [7] = test system: Escherichia coli; experiment: (§5) Compound was tested for antibacterial activity at a concentration of 25 ug/mL against Escherichia coli JSR-O; assay type: functional; in short: as §4
# [8] = test system: Shigella flexneri; experiment: (§6) Compound was tested for antibacterial activity at a concentration of 25 ug/mL against Shigella flexneri; assay type: functional; in short: as §4
# [9] = test system: Escherichia coli; experiment: (§7) Compound was tested for antibacterial activity at a concentration of 25 ug/mL against Escherichia coli ATCC; assay type: functional; in short: as §4
# [10] = test system: Shigella flexneri; experiment: Compound was tested for antibacterial activity against Shigella flexneri at a concentration of 25 ug/mL; assay type: functional; in short: as §4
# [11] = test system: Klebsiella aerogenes; experiment: (§8) Compound was tested for antibacterial activity at a concentration of 25 ug/mL against Enterobacter aerogenes; assay type: functional; in short: as §4
# [12] = test system: Staphylococcus aureus; experiment: (§9) Compound was tested for antibacterial activity against Staphylococcus aureus at a concentration of 25 ug/mL; assay type: functional; in short: as §4
# [13] = test system: Staphylococcus epidermidis; experiment: as §9; assay type: functional; in short: as §4
# [14] = test system: Staphylococcus aureus; experiment: Compound was tested for antibacterial activity at a concentration of 50 ug/mL against Staphylococcus aureus; assay type: functional; in short: as §4
# [15] = test system: Enterococcus faecalis; experiment: Compound was tested for antibacterial activity at a concentration of 50 ug/mL against Streptococcus faecalis; assay type: functional; in short: as §4
# [16] = test system: Escherichia coli; experiment: as §5; assay type: functional; in short: as §4; remark: listed apart in the source
# [17] = test system: Streptococcus pyogenes; experiment: Compound was tested for antibacterial activity against Streptococcus pyogenes; assay type: functional
# In short: (§10)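 Inoculum made from colonies grown overnight on chocolate or blood agar, resuspended in liquid medium to 10' cfu/mL. Applied by Steers replicator to serial 2-fold peptide dilutions. Incubated overnight at 37 °C under 7% CO2. MIC = lowest concentration giving fewer than 10 colonies at 16-18 h.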
# [18] = test system: Staphylococcus aureus; experiment: (§11) Compound was tested for antibacterial activity at a concentration of 25 ug/mL against Staphylococcus aureus; assay type: functional; in short: as §4
# [19] = test system: Escherichia coli; experiment: Compound was tested for antibacterial activity at a concentration of 100 ug/mL against Escherichia coli JSR-O; assay type: functional; in short: as §4
# [20] = test system: Shigella flexneri; experiment: Compound was tested for antibacterial activity at a concentration of 500 ug/mL against Shigella flexneri; assay type: functional; in short: as §4
# [21] = test system: Escherichia coli; experiment: Compound was tested for antibacterial activity at a concentration of 50 ug/mL against Escherichia coli JSR-O; assay type: functional; in short: as §4
# [22] = test system: Enterobacter cloacae; experiment: Compound was tested for antibacterial activity at a concentration of 500 ug/mL against Enterobacter cloacae; assay type: functional; in short: as §4
# [23] = test system: Klebsiella aerogenes; experiment: as §8; assay type: functional; in short: as §4; remark: listed apart in the source
# [24] = test system: Escherichia coli; experiment: Compound was tested for antibacterial activity against Escherichia coli JSR-O at a concentration of 25 ug/mL; assay type: functional; in short: as §4
# [25] = test system: Escherichia coli; experiment: Compound was tested for enzyme activity at a concentration of 100 ug/mL against transaminase B; per mg of protein
# In short: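 E. coli JSR-0 was grown at 37 °C in supplemented Davis-Mingioli medium (Met and Pro; Leu, Ile and Val), with sucrose or L-Ala in some cultures. Agent was added at about 100 Klett units and cells harvested after 30 min. The sonicated homogenate was run with Tris pH 7.8, pyridoxal phosphate and α-ketoglutarate; L-valine started transamination at 37 °C. Timed aliquots were derivatised with 2,4-DNPH, and α-ketoisovalerate hydrazone was read at A430 against a standard curve.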
# [26] = test system: Staphylococcus epidermidis; experiment: (§12) Compound was tested for antibacterial activity at a concentration of 25 ug/mL against Staphylococcus epidermidis; assay type: functional; in short: as §4
# [27] = test system: Streptococcus agalactiae; experiment: Compound was tested for antibacterial activity against Streptococcus agalactiae; assay type: functional; in short: as §10
# [28] = test system: Escherichia coli; experiment: Compound was tested for antibacterial activity at a concentration of 500 ug/mL against Escherichia coli JSR-O; assay type: functional; in short: as §4
# [29] = test system: Staphylococcus aureus; experiment: as §11; assay type: functional; in short: as §4; remark: listed apart in the source
# [30] = test system: Shigella flexneri; experiment: as §6; assay type: functional; in short: as §4; remark: listed apart in the source
# [31] = molecular target: Alanine racemase, biosynthetic (Escherichia coli K-12) (UniProt P0A6B4); experiment: (§13) Compound was tested for enzyme activity at a concentration of 100 ug/mL against alanine racemase; per mg of protein
# In short: (§14)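 E. coli JSR-0 was grown at 37 °C in Davis-Mingioli medium with Met and Pro (50 µg/mL each) and Leu, Ile and Val (100 µg/mL each), plus 5% sucrose or 500 µg/mL L-Ala. Agent was added at about 100 Klett units, with 30 min more shaking. Cells were washed in phosphate/EDTA/PLP buffer pH 8.0 and sonicated. D→L racemase was coupled to L-alanine dehydrogenase (10 mM D-Ala, 5 mM NAD+, CHES pH 9.0, 37 °C), reading NADH at 340 nm.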
# [32] = test system: Klebsiella aerogenes; experiment: Compound was tested for antibacterial activity at a concentration of 500 ug/mL against Enterobacter aerogenes; assay type: functional; in short: as §4
# [33] = test system: Escherichia coli; experiment: as §7; assay type: functional; in short: as §4; remark: listed apart in the source
# [34] = test system: Klebsiella aerogenes; experiment: Compound was tested for antibacterial activity against Enterobacter aerogenes at a concentration of 25 ug/mL; assay type: functional; in short: as §4
# [35] = test system: Enterobacter cloacae; experiment: Compound was tested for antibacterial activity at a concentration of 25 ug/mL against Enterobacter cloacae; assay type: functional; in short: as §4
# [36] = test system: Enterococcus faecalis; experiment: Compound was tested for antibacterial activity against Streptococcus faecalis at a concentration of 25 ug/mL; assay type: functional; in short: as §4
# [37] = test system: Staphylococcus epidermidis; experiment: Compound was tested for antibacterial activity at a concentration of 50 ug/mL against Staphylococcus epidermidis; assay type: functional; in short: as §4
# [38] = test system: Escherichia coli; experiment: Compound was tested for antibacterial activity against Escherichia coli; assay type: functional; in short: as §3
# [39] = test system: Escherichia coli; experiment: Compound was tested for antibacterial activity at a concentration of 500 ug/mL against Escherichia coli ATCC; assay type: functional; in short: as §4
# [40] = test system: Klebsiella aerogenes; experiment: Compound was tested for antibacterial activity at a concentration of 50 ug/mL against Enterobacter aerogenes; assay type: functional; in short: as §4
# [41] = test system: Staphylococcus epidermidis; experiment: as §12; assay type: functional; in short: as §4; remark: listed apart in the source
# [42] = test system: Escherichia coli; experiment: Compound was tested for antibacterial activity at a concentration of 50 ug/mL against Escherichia coli ATCC; assay type: functional; in short: as §4
# [43] = test system: Enterococcus faecalis; experiment: Compound was tested for antibacterial activity at a concentration of 100 ug/mL against Streptococcus faecalis; assay type: functional; in short: as §4
# [44] = test system: Shigella flexneri; experiment: Compound was tested for antibacterial activity against Shigella flexneri; assay type: functional; in short: as §3
# [45] = test system: Enterococcus faecalis; experiment: Compound was tested for antibacterial activity at a concentration of 500 ug/mL against Streptococcus faecalis; assay type: functional; in short: as §4
# [46] = molecular target: Alanine racemase, biosynthetic (Escherichia coli K-12) (UniProt P0A6B4); experiment: as §13; in short: as §14; remark: listed apart in the source
# [47] = test system: Enterobacter cloacae; experiment: Compound was tested for antibacterial activity at a concentration of 50 ug/mL against Enterobacter cloacae; assay type: functional; in short: as §4
# [48] = test system: Enterococcus faecalis; experiment: (§15) Compound was tested for antibacterial activity at a concentration of 25 ug/mL against Streptococcus faecalis; assay type: functional; in short: as §4
# [49] = test system: Enterococcus faecalis; experiment: as §15; assay type: functional; in short: as §4; remark: listed apart in the source
smiles,measurement,setting,value
C[C@H](N)C(=O)N[C@@H](CCl)C(=O)O,specific activity,[1],0 µmol/min/mg
same,specific activity,[2],0.0117 µmol/min/mg
same,MIC,[3],0.0125 µg/mL
O=C(N[C@H](CO)[C@H](O)c1ccc([N+](=O)[O-])cc1)C(Cl)Cl,specific activity,[4],0.0176 µmol/min/mg
same,specific activity,[5],0.0541 µmol/min/mg
N[C@@H](CCl)C(=O)N[C@@H](CCl)C(=O)O,MIC,[6],> 100 µg/mL
same,MIC,[7],6.25 µg/mL
same,MIC,[8],> 100 µg/mL
same,MIC,[9],3.12 µg/mL
same,MIC,[10],1.56 µg/mL
same,MIC,[11],12.5 µg/mL
same,MIC,[12],0.05 µg/mL
same,MIC,[13],0.05 µg/mL
same,MIC,[14],6.25 µg/mL
same,MIC,[15],> 100 µg/mL
same,MIC,[16],> 100 µg/mL
same,MIC,[17],3.12 µg/mL
same,MIC,[18],0.05 µg/mL
same,MIC,[19],>100 µg/mL
same,MIC,"[19]; Escherichia coli, read-out: MIC",50 µg/mL
same,MIC,[20],> 100 µg/mL
same,MIC,[21],> 100 µg/mL
same,MIC,[22],> 100 µg/mL
same,MIC,[23],> 100 µg/mL
same,MIC,[24],3.12 µg/mL
same,Activity,[25],0.13 µM/min and 0.11 µM/min
same,MIC,[26],0.05 µg/mL
same,MIC,[27],1.56 µg/mL
same,MIC,[28],> 100 µg/mL
same,MIC,[29],0.39 µg/mL
same,MIC,[30],3.12 µg/mL
same,Activity,[31],0.85 µM/min
same,MIC,[32],> 100 µg/mL
same,MIC,[33],> 100 µg/mL
same,MIC,[34],6.25 µg/mL
same,MIC,[35],> 100 µg/mL
same,MIC,[36],> 100 µg/mL
same,MIC,[37],6.25 µg/mL
same,MIC,[38],12.5 µg/mL
same,MIC,[39],> 100 µg/mL
same,MIC,[40],> 100 µg/mL
same,MIC,[41],0.39 µg/mL
same,MIC,[42],> 100 µg/mL
same,MIC,[43],> 100 µg/mL
same,MIC,[44],3.25 µg/mL
same,MIC,[45],> 100 µg/mL
same,Activity,[46],0.19 µM/min
same,MIC,[47],> 100 µg/mL
same,MIC,[48],> 100 µg/mL
same,MIC,[49],> 100 µg/mL
